Experimental data: PMC2858377 (Nature structural & molecular biology, 2009)
“Also recorded” adds a separate entry of the source.

What was measured:
14-3-3ζ [1] = biological target: T1, 14-3-3ζ (Homo sapiens, UniProt P63104); assay: Isothermal titration calorimetry of KH1-derived peptides with 14-3-3ζ; assay type: binding; settings: ITC, 200 μM 14-3-3ζ, 2 mM peptide, 30°C
T1 sequence (P63104 1-245): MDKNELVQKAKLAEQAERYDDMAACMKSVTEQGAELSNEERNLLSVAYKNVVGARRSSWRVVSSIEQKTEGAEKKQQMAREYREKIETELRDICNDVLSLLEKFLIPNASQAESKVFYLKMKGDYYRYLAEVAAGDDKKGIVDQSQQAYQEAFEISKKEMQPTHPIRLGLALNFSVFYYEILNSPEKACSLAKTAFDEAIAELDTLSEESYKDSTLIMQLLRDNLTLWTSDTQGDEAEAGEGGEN
In short: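 14-3-3ζ was dialysed into 10 mM Tris pH 7.4, 50 mM NaCl, 1 mM TCEP. It was titrated with phosphorylated or unphosphorylated KH1-derived peptide dissolved in the dialysis buffer, in a VP-ITC microcalorimeter. Concentrations given are 200 μM protein and 2 mM peptide; all runs were at 30 °C.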

[2] = test system: nuclear/cytoplasmic distribution of KSRP in HIRc-B cells; assay: KSRP sub-cellular localization, HIRc-B cells; assay type: cell-based; settings: insulin 10^−6 M, 1h; nuclear and cytoplasmic extracts
[3] = test system: cellular distribution of AUF1 and hnRNPA1 in HIRc-B cells; assay: AUF1 and hnRNPA1 cellular distribution, HIRc-B cells; assay type: cell-based; settings: insulin 10^−6 M, 1h
KSRP KH2 = assay: KH1–KH2 inter-domain interaction by 15N-HSQC NMR; assay type: binding, human; settings: 15N-HSQC of KH1_143–218, KH2_233-305 and KH12_143–305
Folding state by NMR = assay type: physicochemical; settings: for folding state (in words): SOFAST 15N-1H HMQC, 10 mM Tris-HCl pH 7.4, 50 mM NaCl, 1 mM TCEP
In short: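 KH1 (residues 130–218) was phosphorylated with active AKT1 and separated from unphosphorylated protein by gel filtration, with identity confirmed by mass spectrometry. Samples were exchanged into 10 mM Tris-HCl pH 7.4, 50 mM NaCl, 1 mM TCEP and examined by 15N-HSQC / SOFAST HMQC. Phospho-KH1 was then dephosphorylated with 100 U λ phosphatase (60 min, 37 °C), re-purified and re-examined. Heat-inactivated AKT1 and S193A mutant served as controls.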

AU-rich RNA targets = assay: KH domain–RNA binding by 15N-HSQC NMR titration
In short: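 Chemically synthesised RNA hexamers, used without further purification, were titrated into the 15N-labelled KH domain sample. 15N-HSQC spectra were acquired across the titration, with the protein in Tris-HCl pH 7.4/NaCl/TCEP buffer at 27°C.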

AKT1 = assay: In vitro phosphorylation by AKT kinase; assay type: biochemical; settings: 100 μM KH1, 1 μg recombinant active AKT1, 37°C, 48 hours
14-3-3ζ [4] = biological target: T1, 14-3-3ζ; assay: SOFAST 15N-1H HMQC NMR titration of 14-3-3 into 15N-labelled KH1 / phospho-KH1; assay type: binding; settings: 15 μM KH1 or phospho-KH1, KH:14-3-3 1:2 ratio
In short: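 15N-labelled KH1 or AKT1-phosphorylated KH1 in 10 mM Tris-HCl pH 7.4, 50 mM NaCl, 1 mM TCEP was mixed with 14-3-3ζ at a 1:2 ratio. SOFAST 15N-HMQC spectra were superimposed on free-domain spectra to track resonance broadening. For competition, the phosphorylated KH1 peptide was added to the phospho-KH1–14-3-3 complex at a 1:2:10 ratio.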

[5] = CD spectroscopy / thermal unfolding; assay type: physicochemical

Molecule: non phosphorylated peptide: KH1-derived non-phosphorylated peptide used in ITC (YGLPERSVSLTGAPES)
- binding to 14-3-3ζ (in words) (14-3-3ζ [1]): no binding is observed

Molecule: insulin: insulin treatment induces AKT activation in HIRc-B cells
- KSRP localization [2]: AKT activation promotes nuclear localization of KSRP
- effect on AUF1 and hnRNPA1 distribution [3]: did not affect the cellular distribution of the ribo-nucleoproteins AUF1 and hnRNPA1

B1: KH1: first KH domain of human KSRP (Ile130–Gly218) (protein)
chain: ISSQLGPIHPPPRTSMTEEYRVPDGMVGLIIGRGGEQINKIQQDSGCKVQISPDSGGLPERSVSLTGAPESVQKAKMMLDDIVSRGRGG
modifications: 15N-labelled
- interaction of KH1 with KH2 (in words) (KSRP KH2): KH1 and KH2 do not interact in a stable and specific way
- folding state (in words) (Folding state by NMR): folded
- affinity for AU-rich sequences (in words) (AU-rich RNA targets; compared with the other KH domains): affinity substantially lower than that of the other KH domains
- Kd (AU-rich RNA targets; read-out: Kd for AU-rich RNA, 5′-UAUUUA-3′ and 5′-UAUUAU-3′ RNAs, 25 μM 15N-labeled KH domain, 10 mM Tris-HCl pH 7.4, 100 mM NaCl, 1 mM TCEP, 27°C, too low to be accurately measured): > 1000 µM
- phosphorylation efficiency (AKT1): ~ 90%
- interaction with 14-3-3 (change in spectrum) (14-3-3ζ [4]): the two proteins are not interacting; also recorded: No appreciable change is observed in the spectrum of the domain
- interaction with 14-3-3 (change in spectrum) (14-3-3ζ [4]; listed as Non-phosphorylated KH1): not recognized by 14-3-3
- fraction of unfolded protein ([5]; 37°C): ~ 16%

B2: phospho-KH1: KSRP KH1 phosphorylated by AKT kinase at Ser193 (protein)
chain: ISSQLGPIHPPPRTSMTEEYRVPDGMVGLIIGRGGEQINKIQQDSGCKVQISPDSGGLPERSVSLTGAPESVQKAKMMLDDIVSRGRGG
modifications: phosphoserine at 193; 15N-labelled
- folding state (in words) (Folding state by NMR): unfolded
- folding state (in words) (Folding state by NMR; listed as phosphorylated protein): essentially unfolded
- folding after de-phosphorylation (in words) (Folding state by NMR; SOFAST HMQC after λ protein phosphatase, 100 Units, 60 minutes, 37 °C): removal of the phosphate group leads to complete refolding of the protein
- interaction with 14-3-3 (change in spectrum) (14-3-3ζ [4]): Selected resonances broaden substantially; also recorded: interacts with the protein
- interaction with 14-3-3 (change in spectrum) (14-3-3ζ [4]; listed as phosphorylated KH1): strong selective decrease in the intensity of the NMR signal of a small number of resonances
- effect of temperature on CD spectrum ([5]; CD at 20, 40, 60, 80 and 95 °C): The spectrum of the protein does not change with temperature; also recorded: The spectra do not change substantially at increasing temperatures
- apparent percentage of unfolded peptidic chain ([5]; CD, 20 °C, range expected for fully unfolded proteins 69.8-89.9 %): 79.9%
